Data on five compounds can be found in ChEMBL document CHEMBL2375304, “Synthesis and anticancer activity of novel 2-pyridyl hexahyrocyclooctathieno[2,3-d]pyrimidine derivatives” (2013).

Common to all, as to assay type: functional
Assay [1] concerns BT-549. In words: Growth inhibition of human BT549 cells at 10^-5 M after 48 hrs by Sulforhodamine B assay relative to control. The following applies: BT-549, 48 h, read-out: GI. In short, it runs like this:
(§1)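 Single-dose screen at 10⁻⁵ M. Cells are preincubated 24 h at 37 °C in 5% CO2, then exposed to the compound, diluted from a DMSO stock into medium with gentamicin, for 48 h. Adherent cells are fixed with cold TCA (final 10%) and suspension cells with TCA (final 16%). Cells are stained with 0.4% SRB in 1% acetic acid and bound dye is read at 515 nm. Percent growth inhibition is taken against control wells and time-zero plates.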
(The SRB assay estimates cell density from bound dye.)

The subject of assay [2] is PC-3. The experiment in a line: Growth inhibition of human PC3 cells at 10^-5 M after 48 hrs by Sulforhodamine B assay relative to control. The following applies: PC-3, 48 h, read-out: GI. The method in brief: (§2)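 Single-dose primary screen at 10⁻⁵ M across 49 lines. Cells were plated 24 h beforehand, with a TCA-fixed time-zero plate, then exposed 48 h at 37 °C, 5% CO2. Cells were fixed with cold TCA, stained with SRB and read at 515 nm. Percent growth was calculated against time-zero and untreated-control absorbances.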

Assay [3] concerns COLO 205. In words: Growth inhibition of human COLO205 cells at 10^-5 M after 48 hrs by Sulforhodamine B assay relative to control. Conditions: COLO 205, 48 h, read-out: GI. In short, it runs like this: as §1
Assay [4] relates to KM12. The experiment in a line: Growth inhibition of human KM12 cells at 10^-5 M after 48 hrs by Sulforhodamine B assay relative to control. Conditions: KM12, 48 h, read-out: GI. The method in brief: as §1
For assay [5], the system named is Hs-578T. In words: Growth inhibition of human Hs578T cells at 10^-5 M after 48 hrs by Sulforhodamine B assay relative to control. The following applies: read-out: GI. In short, it runs like this:
as §1

Assay [6] deals with UACC-62. In words: Growth inhibition of human UACC62 cells at 10^-5 M after 48 hrs by Sulforhodamine B assay relative to control. Conditions: UACC-62, 48 h, read-out: GI. The method in brief: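 Single-dose stage: compound tested at 10⁻⁵ M in the 49-cell-line panel. Cells grew 24 h at 37 °C, 5% CO₂ before drug addition. Drug stock was in DMSO at 400-fold, diluted in medium with gentamicin. After 48 h exposure, adherent cells were fixed with cold TCA (10% final) and stained with 0.4% SRB in 1% acetic acid. Dye was solubilized in 10 mM Tris, read at 515 nm. Growth percentage was taken relative to untreated control and time-zero plates.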

The subject of assay [7] is HOP-62. In words: Growth inhibition of human HOP62 cells at 10^-5 M after 48 hrs by Sulforhodamine B assay relative to control. The following applies: HOP-62, 48 h, read-out: GI. In short, it runs like this:
as §1

In assay [8] the test system is SF-295. In words: Growth inhibition of human SF295 cells at 10^-5 M after 48 hrs by Sulforhodamine B assay relative to control. Conditions: SF-295, 48 h, read-out: GI. The method in brief: as §2
For assay [9], the system named is OVCAR-4. In words: Growth inhibition of human OVCAR4 cells at 10^-5 M after 48 hrs by Sulforhodamine B assay relative to control. The following applies: OVCAR-4, 48 h, read-out: GI. The method in brief:
as §2

Assay [10] concerns 786-0. In words: Growth inhibition of human 786-0 cells at 10^-5 M after 48 hrs by Sulforhodamine B assay relative to control. Conditions: 786-0, 48 h, read-out: GI. The method in brief:
as §1

Assay [11] concerns NCI-H322M. In words: Growth inhibition of human NCI-H322M cells at 10^-5 M after 48 hrs by Sulforhodamine B assay relative to control. Conditions: read-out: GI. In short, it runs like this:
as §2

Assay [12] is described as follows: Growth inhibition of human HCC2998 cells at 10^-5 M after 48 hrs by Sulforhodamine B assay relative to control. Conditions: HCC 2998, 48 h, read-out: GI. In short, it runs like this:
as §1

In assay [13] the test system is K562. In words: Growth inhibition of human K562 cells at 10^-5 M after 48 hrs by Sulforhodamine B assay relative to control. The following applies: K562, 48 h, read-out: GI. The method in brief:
as §1

Assay [14] concerns MOLT-4. In words: Growth inhibition of human MOLT4 cells at 10^-5 M after 48 hrs by Sulforhodamine B assay relative to control. Conditions: MOLT-4, 48 h, read-out: GI. In short, it runs like this: as §2
Assay [15] deals with SK-MEL-28. The experiment in a line: Growth inhibition of human SK-MEL-28 cells at 10^-5 M after 48 hrs by Sulforhodamine B assay relative to control. Conditions: SK-MEL-28, 48 h, read-out: GI. The method in brief:
as §2

In assay [16] the test system is SNB-75. The experiment in a line: Growth inhibition of human SNB75 cells at 10^-5 M after 48 hrs by Sulforhodamine B assay relative to control. Conditions: SNB-75, 48 h, read-out: GI. The method in brief:
as §2

SMILES strings stand for the structures.

As to `CN1CCN(c2nc(-c3ccccn3)nc3sc4c(c23)CCCCCC4)CC1`, the inhibition of growth at 10 µM in assay [1] was 10.3%; in assay [2], 15.3%; in assay [3], 0.37%; in assay [4], 8.11%; in assay [5], 6.23%; in [6] it was 9.41%. The inhibition of growth at 10 µM in assay [7] was -3.13%; in assay [8], 13.8%; in [9], 16%; in assay [10], 10%; in [11], 1.03%; in assay [12], 4.02%. Also, the inhibition of growth at 10 µM in assay [13] is 20%; in [14], 7.6%; in [15], -5.08%; in assay [16], 14.4%.
As for `COc1ccc(N2CCN(c3nc(-c4ccncc4)nc4sc5c(c34)CCCCCC5)CC2)cc1`, the inhibition of growth at 10 µM is -17.1% in assay [1]; 44.5% in assay [2]; 5.76% in [3]; 22.4% in assay [4]; -5.59% in [5]; 36.9% in assay [6]. In addition, the inhibition of growth at 10 µM in assay [7] was 0.29%; in assay [8], 11.5%; in assay [9] it was 11.1%; in assay [10], 11.1%; in [11], -7.78%; in assay [12], -11.5%. The inhibition of growth at 10 µM in assay [13] is 23.2%; in [14], 16.1%; in assay [15], -5.27%; in assay [16], -13.7%.
For `c1ccc(N2CCN(c3nc(-c4ccncc4)nc4sc5c(c34)CCCCCC5)CC2)cc1`, the inhibition of growth at 10 µM was -14.1% in [1]; 5.9% in assay [2]; -1.65% in [3]; 4.95% in assay [4]; -12.9% in assay [5]; 5.59% in [6]. Also, the inhibition of growth at 10 µM is -5.44% in [7]; 6.51% in assay [8]; 0.34% in [9]; 1.77% in assay [10]; -2.96% in assay [11]; -14% in assay [12]. Besides, the inhibition of growth at 10 µM in assay [13] is 7.55%; in [14], 4.82%; in [15], -15%; in assay [16], -23.8%.
Take `c1ccc(N2CCN(c3nc(-c4ccccn4)nc4sc5c(c34)CCCCCC5)CC2)cc1`: the inhibition of growth at 10 µM in [1] was 2.77%; in assay [2], 54%; in assay [3], 26.3%; in assay [4] it was 55%; in assay [5], 6.17%; in [6], 41.2%. For the same compound, the inhibition of growth at 10 µM in assay [7] turned out to be 36.2%; in [8], 54.8%; in assay [9], 44%; in assay [10], 10.7%; in [11] it was 17.7%; in assay [12], 13.7%. The inhibition of growth at 10 µM in assay [13] is 79.2%; in assay [14], 47.9%; in [15], 7.85%; in assay [16], 9.19%.
On to `c1cc(-c2nc(N3CCOCC3)c3c4c(sc3n2)CCCCCC4)ccn1`, for which the inhibition of growth at 10 µM was -20.4% in assay [1]; 35.4% in assay [2]; -0.84% in [3]; 19.6% in assay [4]; -13.3% in assay [5]; 15.5% in [6]. Besides, the inhibition of growth at 10 µM is 1.14% in [7]; 19.5% in [8]; 22.7% in assay [9]; 32.9% in assay [10]; -14.3% in assay [11]; -8.59% in [12]. Further, the inhibition of growth at 10 µM in [13] is 29.3%; in assay [14], 24.5%; in assay [15], -7.03%; in [16], 0.97%.
